Test results reported in ChEMBL document CHEMBL1671716, “Antimicrobial susceptibility patterns for recent clinical isolates of anaerobic bacteria in South Korea” (2010).
In brackets after ≈: the same amount, converted by molar mass.

What was measured:
Bacteroides ovatus [1] = experiment: Antimicrobial activity against Bacteroides ovatus assessed as percent resistant isolates after 48 hrs by agar dilution method in presence of 4 ug/ml beta-lactamase inhibitor Tazobactam; type: functional
How it was run: (§1)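 CLSI agar dilution on recent Korean clinical anaerobe isolates. Inoculum 10^5 CFU per spot by replicator. Plates incubated in an anaerobic chamber at 37°C for 48 h. For piperacillin plus tazobactam, tazobactam was held constant at 4 μg/ml. Resistance and susceptibility rates derived from MICs.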

Bifidobacterium sp. = experiment: Antimicrobial activity against Bifidobacterium sp. assessed as percent susceptible isolates after 48 hrs by agar dilution method; type: functional
How it was run: (§2)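 CLSI agar dilution (M11-A7); inoculum 10^5 CFU applied by replicator; plates incubated anaerobically 48 h at 37°C. For piperacillin-tazobactam, tazobactam held constant at 4 μg/ml.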

Prevotella buccae [2] = experiment: Antimicrobial activity against Prevotella buccae assessed as percent susceptible isolates after 48 hrs by agar dilution method; type: functional, Segatella buccae; how it was run: as §2
[3] = system: Parabacteroides distasonis; experiment: Antimicrobial activity against Bacteroides distasonis assessed as percent resistant isolates after 48 hrs by agar dilution method; type: functional; how it was run: as §1
Bacteroides ovatus [4] = experiment: Antimicrobial activity against Bacteroides ovatus assessed as percent resistant isolates after 48 hrs by agar dilution method; type: functional; how it was run: as §1
Bacteroides ovatus [5] = experiment: Antimicrobial activity against Bacteroides ovatus assessed as percent susceptible isolates after 48 hrs by agar dilution method; type: functional
Bacteroides fragilis [6] = experiment: Antimicrobial activity against Bacteroides fragilis assessed as percent susceptible isolates after 48 hrs by agar dilution method in presence of 4 ug/ml beta-lactamase inhibitor Tazobactam; type: functional
Actinomyces israelii [7] = experiment: Antimicrobial activity against Actinomyces israelii assessed as percent susceptible isolates after 48 hrs by agar dilution method; type: functional
[8] = system: Parabacteroides distasonis; experiment: Antimicrobial activity against Bacteroides distasonis after 48 hrs by agar dilution method; type: functional
How it was run: (§3)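 MICs on clinical anaerobe isolates by the CLSI agar dilution method. Inoculum of 10^5 CFU applied with a Steers replicator. Plates incubated 48 h at 37°C in an anaerobic chamber.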

Schaalia odontolytica = experiment: Antimicrobial activity against Actinomyces odontolyticus assessed as percent susceptible isolates after 48 hrs by agar dilution method in presence of 4 ug/ml beta-lactamase inhibitor Tazobactam; type: functional; conditions: pooled result: one value given for 8 cell lines, strains, targets or settings
Parvimonas micra = experiment: Antimicrobial activity against Peptostreptococcus micros after 48 hrs by agar dilution method; type: functional; how it was run: as §2
Actinomyces israelii [9] = experiment: Antimicrobial activity against Actinomyces israelii after 48 hrs by agar dilution method; type: functional; how it was run: as §3
Actinomyces naeslundii [10] = experiment: Antimicrobial activity against Actinomyces naeslundii after 48 hrs by agar dilution method in presence of 4 ug/ml beta-lactamase inhibitor Tazobactam; type: functional
How it was run: (§4)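 MICs by CLSI agar dilution for piperacillin combined with tazobactam, with tazobactam held constant at 4 μg/ml. Clinical anaerobe isolates inoculated at 10^5 CFU by Steers replicator. Plates kept in an anaerobic chamber at 37°C for 48 h.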

Bacteroides fragilis [11] = experiment: Antimicrobial activity against Bacteroides fragilis after 48 hrs by agar dilution method; type: functional; how it was run: as §3
Bacteroides fragilis [12] = experiment: Antimicrobial activity against Bacteroides fragilis assessed as percent resistant isolates after 48 hrs by agar dilution method; type: functional; how it was run: as §1
Actinomyces naeslundii [13] = experiment: Antimicrobial activity against Actinomyces naeslundii assessed as percent resistant isolates after 48 hrs by agar dilution method; type: functional; how it was run: as §1
Bacteroides caccae [14] = experiment: Antimicrobial activity against Bacteroides caccae assessed as percent susceptible isolates after 48 hrs by agar dilution method in presence of 4 ug/ml beta-lactamase inhibitor Tazobactam; type: functional
Bacteroides fragilis [15] = experiment: Antimicrobial activity against Bacteroides fragilis after 48 hrs by agar dilution method in presence of 4 ug/ml beta-lactamase inhibitor Tazobactam; type: functional; how it was run: as §4
Bacteroides caccae [16] = experiment: Antimicrobial activity against Bacteroides caccae after 48 hrs by agar dilution method in presence of 4 ug/ml beta-lactamase inhibitor Tazobactam; type: functional; how it was run: as §4
Prevotella bivia = experiment: Antimicrobial activity against Prevotella bivia after 48 hrs by agar dilution method; type: functional; how it was run: as §2
Schaalia meyeri [17] = experiment: Antimicrobial activity against Actinomyces meyeri assessed as percent susceptible isolates after 48 hrs by agar dilution method; type: functional
Prevotella buccae [18] = experiment: Antimicrobial activity against Prevotella buccae after 48 hrs by agar dilution method; type: functional; conditions: Segatella buccae; how it was run: as §2
Phocaeicola vulgatus [19] = experiment: Antimicrobial activity against Bacteroides vulgatus assessed as percent resistant isolates after 48 hrs by agar dilution method; type: functional; how it was run: as §1
Prevotella intermedia [20] = experiment: Antimicrobial activity against Prevotella intermedia after 48 hrs by agar dilution method; type: functional; how it was run: as §2
Phocaeicola vulgatus [21] = experiment: Antimicrobial activity against Bacteroides vulgatus assessed as percent susceptible isolates after 48 hrs by agar dilution method; type: functional
Bacteroides ovatus [22] = experiment: Antimicrobial activity against Bacteroides ovatus after 48 hrs by agar dilution method in presence of 4 ug/ml beta-lactamase inhibitor Tazobactam; type: functional; how it was run: as §4
Eggerthella lenta = experiment: Antimicrobial activity against Eubacterium lentum after 48 hrs by agar dilution method in presence of 4 ug/ml beta-lactamase inhibitor Tazobactam; type: functional; how it was run: as §2
[23] = system: Bacteroides thetaiotaomicron; experiment: Antimicrobial activity against Bacteroides thetaiotaomicron assessed as percent susceptible isolates after 48 hrs by agar dilution method; type: functional
Hoylesella oralis [24] = experiment: Antimicrobial activity against Prevotella oralis assessed as percent susceptible isolates after 48 hrs by agar dilution method; type: functional
How it was run: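 CLSI agar dilution MIC testing of clinical isolates. 10^5 CFU spotted by replicator, plates incubated 48 h at 37°C in an anaerobic chamber. Susceptibility rates derived from the MICs.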

Fusobacterium nucleatum = experiment: Antimicrobial activity against Fusobacterium nucleatum after 48 hrs by agar dilution method; type: functional; how it was run: as §2
[25] = system: Porphyromonas asaccharolytica; experiment: Antimicrobial activity against Porphyromonas asaccharolytica after 48 hrs by agar dilution method; type: functional; how it was run: as §2
Fusobacterium mortiferum = experiment: Antimicrobial activity against Fusobacterium mortiferum after 48 hrs by agar dilution method; type: functional; how it was run: as §2
Hoylesella oralis [26] = experiment: Antimicrobial activity against Prevotella oralis after 48 hrs by agar dilution method; type: functional; how it was run: as §2
Bacteroides fragilis [27] = experiment: Antimicrobial activity against Bacteroides fragilis assessed as percent susceptible isolates after 48 hrs by agar dilution method; type: functional
Finegoldia magna = experiment: Antimicrobial activity against Finegoldia magna assessed as percent susceptible isolates after 48 hrs by agar dilution method; type: functional; how it was run: as §2
Actinomyces naeslundii [28] = experiment: Antimicrobial activity against Actinomyces naeslundii after 48 hrs by agar dilution method; type: functional; how it was run: as §3
Prevotella intermedia [29] = experiment: Antimicrobial activity against Prevotella intermedia assessed as percent resistant isolates after 48 hrs by agar dilution method in presence of 4 ug/ml beta-lactamase inhibitor Tazobactam; type: functional; how it was run: as §1
[30] = system: Parabacteroides distasonis; experiment: Antimicrobial activity against Bacteroides distasonis assessed as percent susceptible isolates after 48 hrs by agar dilution method in presence of 4 ug/ml beta-lactamase inhibitor Tazobactam; type: functional
Schaalia meyeri [31] = experiment: Antimicrobial activity against Actinomyces meyeri after 48 hrs by agar dilution method; type: functional; how it was run: as §3
[32] = system: Peptostreptococcus anaerobius; experiment: Antimicrobial activity against Peptostreptococcus anaerobius assessed as percent susceptible isolates after 48 hrs by agar dilution method; type: functional; how it was run: as §1
Hoylesella oralis [33] = experiment: Antimicrobial activity against Prevotella oralis assessed as percent resistant isolates after 48 hrs by agar dilution method in presence of 4 ug/ml beta-lactamase inhibitor Tazobactam; type: functional; how it was run: as §1

CCN1CCN(C(=O)N[C@@H](C(=O)N[C@@H]2C(=O)N3[C@@H]2SC(C)(C)[C@@H]3C(=O)O)c2ccccc2)C(=O)C1=O [PIPERACILLIN]
Activity (Bacteroides ovatus [1]): 7%
Activity (Bifidobacterium sp.): 92%
Activity (Prevotella buccae [2]): 78%
Activity [3]: 51%
Activity (Bacteroides ovatus [4]): 51%
Activity (Bacteroides ovatus [5]): 42%
Activity (Bacteroides fragilis [6]): 97%
Activity (Actinomyces israelii [7]): 92%
MIC50 [8]: 128 µg/mL (≈ 247 µM)
MIC90 [8]: > 256 µg/mL
Activity (Schaalia odontolytica): 92%
MIC50 (Parvimonas micra): 0.25 µg/mL (≈ 0.483 µM)
MIC90 (Parvimonas micra): 16 µg/mL (≈ 30.9 µM)
MIC50 (Actinomyces israelii [9]): 1 µg/mL (≈ 1.93 µM)
MIC90 (Actinomyces israelii [9]): 8 µg/mL (≈ 15.5 µM)
MIC50 (Actinomyces naeslundii [10]): 0.5 µg/mL
MIC90 (Actinomyces naeslundii [10]): 8 µg/mL
MIC50 (Bacteroides fragilis [11]): 8 µg/mL (≈ 15.5 µM)
MIC90 (Bacteroides fragilis [11]): > 256 µg/mL
Activity (Bacteroides fragilis [12]): 27%
Activity (Actinomyces naeslundii [13]): 0%
Activity (Bacteroides caccae [14]): 89%
MIC50 (Bacteroides fragilis [15]): 1 µg/mL
MIC90 (Bacteroides fragilis [15]): 4 µg/mL
MIC50 (Bacteroides caccae [16]): 8 µg/mL
MIC90 (Bacteroides caccae [16]): 64 µg/mL
MIC50 (Prevotella bivia): 16 µg/mL (≈ 30.9 µM)
MIC90 (Prevotella bivia): 128 µg/mL (≈ 247 µM)
Activity (Schaalia meyeri [17]): 92%
MIC50 (Prevotella buccae [18]): 16 µg/mL (≈ 30.9 µM)
MIC90 (Prevotella buccae [18]): 128 µg/mL (≈ 247 µM)
Activity (Phocaeicola vulgatus [19]): 51%
MIC50 (Prevotella intermedia [20]): 8 µg/mL (≈ 15.5 µM)
MIC90 (Prevotella intermedia [20]): 16 µg/mL (≈ 30.9 µM)
Activity (Phocaeicola vulgatus [21]): 42%
MIC50 (Bacteroides ovatus [22]): 8 µg/mL
MIC90 (Bacteroides ovatus [22]): 64 µg/mL
MIC50 (Eggerthella lenta): 0.5 µg/mL
MIC90 (Eggerthella lenta): 8 µg/mL
Activity [23]: 42%
Activity (Hoylesella oralis [24]): 78%
MIC (Fusobacterium nucleatum): 0.06 µg/mL (≈ 0.116 µM)
MIC [25]: 0.06 µg/mL (≈ 0.116 µM)
MIC (Fusobacterium mortiferum): 0.06 µg/mL (≈ 0.116 µM)
MIC50 (Hoylesella oralis [26]): 16 µg/mL (≈ 30.9 µM)
MIC90 (Hoylesella oralis [26]): 128 µg/mL (≈ 247 µM)
Activity (Bacteroides fragilis [27]): 67%
Activity (Finegoldia magna): 100%
MIC50 (Actinomyces naeslundii [28]): 1 µg/mL (≈ 1.93 µM)
MIC90 (Actinomyces naeslundii [28]): 8 µg/mL (≈ 15.5 µM)
Activity (Prevotella intermedia [29]): 0%
Activity [30]: 89%
MIC50 (Schaalia meyeri [31]): 1 µg/mL (≈ 1.93 µM)
MIC90 (Schaalia meyeri [31]): 8 µg/mL (≈ 15.5 µM)
Activity [32]: 100%
Activity (Hoylesella oralis [33]): 0%
